Laboratory results: ChEMBL document CHEMBL1145848, “Unique high-affinity synthetic mu-opioid receptor agonists with central- and systemic-mediated analgesia” (J Med Chem, 2003)

What was measured:
[1] = target: Delta-type opioid receptor (Rattus norvegicus, UniProt P33533); assay: Binding affinity for Opioid receptor delta 1 using [3H]DPDPE in rat brain P2 synaptosomal preparation; format: tissue-based
Outline: (§1)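 Competition binding at equilibrium, 2 h at room temperature, on rat brain P2 synaptosomes. Nonspecific binding with 2 μM unlabeled peptide. GF/C filtration and scintillation counting. Duplicates, five to eight doses, 3–5 repeats. Ki by Cheng–Prusoff.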

[2] = target: Mu-type opioid receptor (Rattus norvegicus, UniProt P33535); assay: Binding affinity for Opioid receptor mu 1 using [3H]DAGO in rat brain P2 synaptosomal preparation; format: tissue-based; outline: as §1
[3] = target: T1, Delta-type opioid receptor (Mus musculus, UniProt P32300); assay: Opioid receptor delta 1 agonism in mouse vas deferens; format: functional, tissue-based
Outline: (§2)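 Isolated tissue bioassay: mouse vas deferens for δ, guinea pig ileum for μ. Field stimulation with bipolar rectangular pulses of supramaximal voltage. Inhibition of the electrically evoked twitch measured, and IC50 taken from concentration–response curves. [D-Ala2]deltorphin I (MVD) and dermorphin (GPI) were internal standards. Five to six separate assays.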

[4] = target: T1, Delta-type opioid receptor; assay: Concentration required to double the agonist concentration to achieve the original response for Opioid receptor delta 1; format: functional; details: read-out: pA2 (converted)
Outline: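 Antagonism reported as pA2, the negative log of the molar antagonist concentration that doubles the agonist concentration needed for the original response. Measured in the δ bioassay, the electrically stimulated mouse vas deferens twitch preparation. n = 5–6.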

[5] = target: Opioid receptors; mu & delta (Rattus norvegicus) (UniProt P33533+P33535); assay: Receptor selectivity for the delta to mu opioid receptor; format: protein assay
Outline: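 δ/μ ratio of Ki values from rat brain P2 synaptosome competition binding ([3H]DPDPE for δ, [3H]DAGO for μ; 2 h, room temperature). Ki calculated by Cheng–Prusoff.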

[6] = target: Mu-type opioid receptor (Cavia porcellus, UniProt P97266); assay: Opioid receptor mu 1 agonism in guinea pig ileum; format: functional, tissue-based; outline: as §2
Chain of Mu-type opioid receptor (Cavia porcellus, UniProt P97266) (P97266 whole entry): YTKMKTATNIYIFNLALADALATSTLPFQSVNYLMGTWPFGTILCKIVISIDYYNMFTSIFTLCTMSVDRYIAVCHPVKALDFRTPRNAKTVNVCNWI

Chain of Opioid receptors; mu & delta (Rattus norvegicus) (P33533 whole entry, looked up): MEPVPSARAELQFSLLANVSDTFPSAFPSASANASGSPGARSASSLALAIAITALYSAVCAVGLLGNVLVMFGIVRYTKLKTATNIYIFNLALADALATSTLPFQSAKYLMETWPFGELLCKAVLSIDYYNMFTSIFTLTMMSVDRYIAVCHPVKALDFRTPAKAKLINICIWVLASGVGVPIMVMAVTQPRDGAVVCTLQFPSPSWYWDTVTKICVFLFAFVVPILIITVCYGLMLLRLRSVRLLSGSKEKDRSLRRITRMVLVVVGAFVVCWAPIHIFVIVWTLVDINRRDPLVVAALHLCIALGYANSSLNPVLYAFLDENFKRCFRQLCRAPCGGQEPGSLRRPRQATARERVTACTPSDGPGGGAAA
Chain of Opioid receptors; mu & delta (Rattus norvegicus) (P33535 whole entry, looked up): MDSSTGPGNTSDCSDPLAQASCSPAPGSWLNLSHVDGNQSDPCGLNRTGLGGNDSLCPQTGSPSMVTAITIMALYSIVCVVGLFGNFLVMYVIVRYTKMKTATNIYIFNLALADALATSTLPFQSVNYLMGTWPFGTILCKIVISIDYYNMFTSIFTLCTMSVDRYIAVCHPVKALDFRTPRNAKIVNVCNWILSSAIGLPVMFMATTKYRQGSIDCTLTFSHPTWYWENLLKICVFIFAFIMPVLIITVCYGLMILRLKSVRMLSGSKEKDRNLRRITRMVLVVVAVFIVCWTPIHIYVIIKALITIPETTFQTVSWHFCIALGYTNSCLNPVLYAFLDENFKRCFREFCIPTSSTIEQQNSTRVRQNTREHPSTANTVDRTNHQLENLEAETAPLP
Chain of Delta-type opioid receptor (Rattus norvegicus, UniProt P33533) (P33533 whole entry): as the sequence (P33533 whole entry, looked up) above
T1 sequence (P32300 whole entry): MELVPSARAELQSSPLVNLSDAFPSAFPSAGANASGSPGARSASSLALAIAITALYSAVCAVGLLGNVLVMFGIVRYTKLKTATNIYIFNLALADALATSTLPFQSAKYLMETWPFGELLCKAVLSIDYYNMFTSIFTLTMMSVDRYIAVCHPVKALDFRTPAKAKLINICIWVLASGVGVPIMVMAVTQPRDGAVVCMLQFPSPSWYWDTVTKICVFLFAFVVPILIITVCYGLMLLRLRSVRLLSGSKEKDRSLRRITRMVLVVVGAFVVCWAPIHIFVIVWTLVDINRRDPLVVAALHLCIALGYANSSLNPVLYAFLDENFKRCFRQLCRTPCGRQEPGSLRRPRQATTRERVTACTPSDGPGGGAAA
Chain of Mu-type opioid receptor (Rattus norvegicus, UniProt P33535) (P33535 whole entry): as the sequence (P33535 whole entry, looked up) above

Row | SMILES | Ki [1] [nM] | Ki [2] [nM] | IC50 [3] [nM] | Kb [4] [nM] | Ratio [5] | IC50 [6] [nM]
1 | N[C@H](Cc1ccc(O)cc1)C(=O)NCCCCCCCCNC(=O)[C@@H](N)Cc1ccc(O)cc1 | 6150 | 399 |  |  |  | 
2 | Cc1cc(O)cc(C)c1C[C@@H](N)C(=O)NCCCCNC(=O)[C@@H](N)Cc1c(C)cc(O)cc1C | 53.4 | 0.041 | > 10000 | 1580 | 1300 | 5.33
3 | Cc1cc(O)cc(C)c1C[C@@H](N)C(=O)NCCCCCCNC(=O)[C@@H](N)Cc1c(C)cc(O)cc1C | 46.1 | 0.053 | > 10000 | 794 | 870 | 3.08
4 | Cc1cc(O)cc(C)c1C[C@H](N)C(=O)NCCCCNC(=O)[C@H](N)Cc1ccccc1 | 62 | 0.52 | > 10000 | 3160 | 119 | 181
5 | N[C@H](Cc1ccc(O)cc1)C(=O)NCCCCCCNC(=O)[C@@H](N)Cc1ccc(O)cc1 | 21900 | 410 |  |  | 53 | 
6 | N[C@H](Cc1ccc(O)cc1)C(=O)NCCNC(=O)[C@@H](N)Cc1ccc(O)cc1 | 8290 | 648 |  |  | 13 | 
7 | Cc1cc(O)cc(C)c1C[C@H](N)C(=O)NCCCCNC(=O)[C@H](N)Cc1ccc(O)cc1 | 133 | 0.38 | > 10000 | 5010 | 349 | 255
8 | Cc1cc(O)cc(C)c1C[C@@H](N)C(=O)NCCCCCCCCNC(=O)[C@@H](N)Cc1c(C)cc(O)cc1C | 14.8 | 0.19 | > 10000 | 398 | 78 | 53.7
9 | Cc1cc(O)cc(C)c1C[C@@H](N)C(=O)NCCNC(=O)[C@@H](N)Cc1c(C)cc(O)cc1C | 116 | 1.43 | > 10000 | 3160 | 81 | 2840
10 | N[C@H](Cc1ccc(O)cc1)C(=O)NCCCCNC(=O)[C@@H](N)Cc1ccc(O)cc1 | 6500 | 309 |  |  | 21 | 
11 | N[C@H](Cc1ccccc1)C(=O)NCCCCNC(=O)[C@@H](N)Cc1ccccc1 | 46200 | 1530 |  |  | 30 | 
